TNAP inh hi DEA – TNAP (human) inhibition, high acceptor; P05186; purified TNAP, CDP-star luminescence, 1 M DEA; inhibition, % at 20 µM; actives 0.03% (n = 200,000);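 active means over 50% inhibition of tissue-nonspecific alkaline phosphatase at 20 µM in the single-dose screen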;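 further: plate controls were DMSO wells for no effect and EDTA-quenched wells as full inhibition for full effect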
Target sequence (P05186 whole entry, looked up): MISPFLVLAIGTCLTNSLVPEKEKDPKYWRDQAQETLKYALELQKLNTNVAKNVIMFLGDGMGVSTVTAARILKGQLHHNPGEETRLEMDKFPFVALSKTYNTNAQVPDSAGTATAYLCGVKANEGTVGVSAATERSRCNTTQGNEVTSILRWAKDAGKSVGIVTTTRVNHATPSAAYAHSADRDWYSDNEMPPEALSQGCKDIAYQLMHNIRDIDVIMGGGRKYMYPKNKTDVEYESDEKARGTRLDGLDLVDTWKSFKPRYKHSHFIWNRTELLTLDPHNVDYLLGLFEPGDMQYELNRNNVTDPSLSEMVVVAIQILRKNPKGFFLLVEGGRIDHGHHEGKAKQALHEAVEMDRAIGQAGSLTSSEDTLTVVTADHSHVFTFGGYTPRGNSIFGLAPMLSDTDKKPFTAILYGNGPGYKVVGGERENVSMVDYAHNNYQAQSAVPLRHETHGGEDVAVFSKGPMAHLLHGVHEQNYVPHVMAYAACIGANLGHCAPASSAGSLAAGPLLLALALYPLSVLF
TNAP inh noacc – TNAP (human) inhibition, acceptor-free conditions; P05186; actives 0.26% (n = 200,000); purified TNAP, CDP-star luminescence, 30 min; inhibition, % at 20 µM;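 active means tissue-nonspecific alkaline phosphatase inhibition above about 50% at 20 µM in the single-dose screen, limit read from the data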;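 further: 0% = DMSO negative control and 100% = EDTA positive control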
TNAP act hiacc – TNAP (human) activation, high acceptor; P05186; purified TNAP, CDP-star luminescence, 1 M DEA, 30 min; hits give high values; 0 = EDTA background, 1 = DMSO-only activity; activation factor at 20 µM; 200,000 tested, under 10 active;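 active means activation factor at least 2 at 20 µM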
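Control set: EDTA negative control, DMSO positive control / Assay system: human TNAP / Quantity: TNAP 1/800 final / Evaluation: TNAP activation factor scaled between EDTA and DMSO control wells / Measured by: luminescent substrate turnover signal / Compound dosing: one dose, 20 µM / Times: 30 min enzyme reaction at room temperature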
HCT116 PTEN-null – growth suppressors of cells with PTEN tumor suppressor deletion | HCT116 PTEN-null viability, CellTiter-Glo, 60 h; hits give low values | viability, % at 10 µM | actives 1.2% (n = 140,000) | AID 827;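 active means viability at or below a set limit, 4 SD under the median of all tested compounds, cut at about 3.7% in these data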;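 further: PTEN knockout HCT116 line with beta catenin targeted HCT116 as companion control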
bCat KO growth – beta-catenin-lacking colon tumor cell growth suppression; actives 1.5% (n = 140,000); HCT116 beta-catenin knockout viability, CellTiter-Glo, 60 h; hits give low values; viability, % at 10 µM;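 active means viability at or under a set limit, the compound median less 4 SD, cut at about 6% in these data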;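 further: 0% = Hyamine 1622 control at 20 µM and 100% = untreated cell control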
Lmaj promast – inhibitors of Leishmania major promastigote growth. Leishmania major promastigotes, resazurin fluorescence viability. inhibition, % at 10 µM. actives 9% (n = 200,000). AID 1063; in the data active means inhibition above about 50%;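 further: promastigotes grown with compound for 44 hours at 28 °C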
* marks the source's active call; other numbers are inactive results; nt = no result shown. Shown are actives, neighbours in structure and some others; about 9.6% of the full set was active somewhere.

SMILES | TNAP inh hi DEA | TNAP inh noacc | TNAP act hiacc | HCT116 PTEN-null | bCat KO growth | Lmaj promast
Cc1cc2c3c(c1)C(C)(c1ccccc1)CC(C)(C)N3C(=O)C21C(C#N)=C(N)OC2=C1C(=O)CC(C)(C)C2 (centres undefined) | -7 | -5 | 1.1 | 21 | 35 | 51*
OCCN1CCN(Cc2nc(-c3cccc(Cl)c3)no2)CC1 | -2 | -6 | 1 | nt | nt | 9
NC1=NC(=Nc2cccc(Cl)c2)c2ccccc21 | -4 | -29 | 1 | 67 | 65 | -1
COC(=O)c1ccc(NC(=O)COc2ccc(C3C(C#N)=C(N)Oc4c3ccc3ccccc43)cc2OC)cc1 (centres undefined) | -1 | -10 | 1 | 91 | 95 | 95*
Cc1nc([N+](=O)[O-])c(C(=O)OCc2ccccc2Br)n1C | -5 | -10 | 1.1 | nt | nt | 6
O=C(Nc1ccc2c(c1)CCC2)c1cc(S(=O)(=O)N2CCN(c3ccccc3)CC2)ccc1Cl | 3 | -26 | 1 | 92 | 94 | 45
COc1cc(NC(=S)Nc2cccc(Cl)c2Cl)c(OC)cc1Cl | 1 | 6 | 1 | 110 | 101 | 59*
CC(C)NC(=O)C1(c2ccccc2)CC1(Cl)Cl (centres undefined) | -2 | -10 | 1 | 95 | 86 | -5
O=C(NCc1cccnc1)/C(=C\c1ccc(-c2cccc(Cl)c2)o1)S(=O)(=O)c1ccccc1 | 5 | 4 | 1 | 1.7* | 1.7* | 100*
Cc1ccc(NC(=O)CSc2ccc(-c3ccco3)nn2)cc1 | 1 | -3 | 1 | nt | nt | 12
O=C(CN1CCC(n2nnc3cc(F)ccc32)CC1)N1CCCc2ccccc21 | -7 | -15 | 1.1 | 85 | 84 | 9
COc1ccc(C(=O)NC(=S)Nc2cccc(S(=O)(=O)N3CCOCC3)c2)cc1 | -1 | 3 | 1 | nt | nt | 5
CN(C)/C=N/c1ncc(-c2ncc(C(F)(F)F)cc2Cl)cn1 | -4 | -8 | 1 | nt | nt | -3
O=C(/C=C/c1ccccc1)NC(=S)Nc1ccc(CN2CCOCC2)cc1 | -2 | -13 | 1 | 70 | 63 | 21
CCOc1ccccc1Nc1nnc(SCC(=O)Nc2cccc(S(=O)(=O)NC3=NCCCCC3)c2)s1 | -6 | -21 | 1.1 | 70 | 62 | 0
CCC(C)(C)n1nnnc1C(c1cc(OC)ccc1OC)N1CCN(Cc2ccccc2)CC1 (centres undefined) | 1 | -1 | 1 | nt | nt | 39
CCOC(=O)/C(=C\c1ccc([N+](=O)[O-])o1)NC(=O)c1ccccc1 | 3 | -8 | 1 | 46 | 49 | 99*
Cc1onc(-c2ccccc2)c1C(=O)N1CCN(c2ncccn2)CC1 | -6 | -5 | 1.1 | nt | nt | -5
CC1CCc2ccc(F)cc2N1S(=O)(=O)c1cccs1 (centres undefined) | -5 | -4 | 1.1 | 46 | 44 | 96*
COc1ccc(-n2c(=S)[nH]c3cc(C(=O)NCCCN4CCCC4=O)ccc3c2=O)cc1 | -4 | -9 | 1 | 13 | 5.2* | -4
CCN(CC)CCN1C(=O)c2ccccc2NC1c1ccc(Br)cc1 (centres undefined) | -2 | -4 | 1 | nt | nt | 97*
CC(C)NC(=O)/C(C#N)=C/c1cccc(NC(=O)c2ccccc2Cl)c1 | -2 | -10 | 1 | 59 | 67 | 100*
Cc1cccc(NC(=O)CSc2nnc(Cc3ccccc3)o2)c1 | -7 | -20 | 1.1 | nt | nt | -11
NCCc1ccc(O)c(O)c1 | 10 | 31 | 0.9 | 22 | 5.8* | -9
O=C(Nc1ccc2c(c1)OCO2)N1CCN(c2ncc(C(F)(F)F)cc2Cl)CC1 | -2 | -1 | 1 | 80 | 75 | 68*
SMILES | TNAP inh hi DEA | TNAP inh noacc | TNAP act hiacc | HCT116 PTEN-null | bCat KO growth | Lmaj promast
C=CCSc1ncnc2sc(C)c(C)c12 | 0 | -2 | 1 | 103 | 103 | 54*
CCOc1ccc2c(c1)OC(c1ccccc1)(C(F)(F)F)NC2=O (centres undefined) | -3 | -13 | 1 | 109 | 89 | -2
COc1cc(Br)cc(C2C3=C(CCCC3=O)N(c3ccc(F)cc3)C3=C2C(=O)CCC3)c1O | -3 | 1 | 1 | nt | nt | 58*
O=C(OCn1ncc(Cl)c(Cl)c1=O)c1ccc(F)cc1 | -3 | -8 | 1 | 0.5* | 0.8* | 98*
CCCCc1n[nH]c(=S)n1Cc1ccc(C)cc1 | -3 | -47 | 1 | nt | nt | 2
Cc1cc(C)c(C)c(OCCOCCNCc2ccccc2)c1 | -7 | -12 | 1.1 | 54 | 41 | 77*
CSc1ccc(CNc2ccc(Cl)cc2)cc1 | -4 | -9 | 1 | 92 | 100 | 100*
COc1ccc(C)cc1N=Nc1ccc(O)c2ncccc12 | 36 | -5 | 0.6 | nt | nt | 100*
CC(=O)Nc1ccc(S(=O)(=O)Nc2nnc(CC(C)(C)C)s2)cc1 | -2 | -12 | 1 | nt | nt | -6
O=C(/C=C/c1ccc([N+](=O)[O-])cc1)NCc1cccnc1 | 7 | 2 | 0.9 | 81 | 97 | 3
CC(C)(CSc1ccccn1)NS(=O)(=O)c1ccc(Cl)cc1 | 4 | -6 | 1 | 90 | 99 | 22
COc1ccc(OC)c(S(=O)(=O)N(C)CC(=O)Nc2cc(Cl)ccc2OC)c1 | 1 | 0 | 1 | 80 | 87 | 100*
CCOc1ccccc1Nc1nc(N)nc(CN2CCCCC2C)n1 (centres undefined) | -6 | -6 | 1.1 | nt | nt | 17
COc1ccc(C(=O)OCCNC(=O)c2ccncc2)cc1OC | 0 | -16 | 1 | 100 | 91 | 1
Cc1ccc(NC(=O)COC(=O)CSC(=S)N2CCOCC2)cc1 | -6 | -13 | 1.1 | nt | nt | -8
Cc1ccc(C2C(C#N)=C(N)N(c3cccnc3)C3=C2C(=O)CCC3)c(C)c1 (centres undefined) | -4 | -4 | 1 | nt | nt | 4
COc1ccc(OC)c(S(=O)(=O)N2CCC(C(=O)N3CCN(Cc4ccccc4)CC3)CC2)c1 | 2 | -5 | 1 | 83 | 86 | -4
O=C(N/N=C/c1cccc(C(F)(F)F)c1)C1CCN(c2ncc(C(F)(F)F)cc2Cl)CC1 | 0 | -9 | 1 | 2.1* | 4.0* | -7
Cc1cccc(N2CCN(Cc3cn(C)nc3-c3ccccc3F)CC2)n1 | -1 | -1 | 1 | nt | nt | 2
O=C(c1ccc2c(c1)OCCO2)C1CCN(C(=O)c2ccc(F)c(F)c2)CC1 | -6 | -12 | 1.1 | 76 | 65 | 57*
C=CCNc1nc(N(c2ccccc2)c2ccccc2)nc(-n2ccnc2)n1 | -2 | 8 | 1 | 95 | 93 | 55*
O=C(Nc1cccc(-c2cn3cccnc3n2)c1)Nc1ccccc1F | -4 | -6 | 1 | nt | nt | 22
CCOc1ccc(OCCN2CCCCC2)cc1 | 3 | -11 | 1 | 96 | 87 | 1
Nc1nc(-c2cccnc2)nc(N2CCCCC2)n1 | -3 | -5 | 1 | 101 | 104 | -6
CCOc1ccccc1CNc1ccc(O)cc1 | 10 | 1 | 0.9 | nt | nt | 22
